Experimental data as given in ChEMBL document CHEMBL3244193, “Design of species- or isozyme-specific enzyme inhibitors. 3. Species and isozymic differences between mammalian and bacterial adenylate kinases in substituent tolerance in an enzyme-substrate complex” (J Med Chem, 1979).

Columns and labels:
[1] = molecular target: T1, Adenylate kinase isoenzyme 1 (Rattus norvegicus, UniProt P39069); test: Noncompetitive inhibition of Sprague-Dawley rat muscle adenylate kinase by Lineweaver-Burk plot analysis; details: read-out: I50
T1 sequence (P39069 whole entry): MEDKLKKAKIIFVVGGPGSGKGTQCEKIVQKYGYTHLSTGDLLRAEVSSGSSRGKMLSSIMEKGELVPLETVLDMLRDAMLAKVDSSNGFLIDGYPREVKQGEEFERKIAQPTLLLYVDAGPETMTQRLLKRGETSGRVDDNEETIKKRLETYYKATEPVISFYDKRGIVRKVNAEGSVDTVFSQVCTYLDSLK
In short: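 Enzyme source: rat skeletal muscle homogenized in KHPO4/glucose/EDTA/dithioerythritol/glycerol buffer and spun 1 h at 90000g, 2 °C. Electrofocused at pH 6-8; the AK zone (pI 6.4) was dialyzed as for the liver isozymes and held at 4 °C.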

[2] = molecular target: Adenylate kinase 2, mitochondrial (Rattus norvegicus, UniProt P29410); test: Competitive inhibition of Sprague-Dawley rat liver adenylate kinase 2 by Lineweaver-Burk plot analysis
In short: (§1)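 Inhibition constants from the coupled NADH assay (A340, 23 °C, 0.25 mM AMP, pH 7.6). Two inhibitor levels were each run against five or more ATP levels: 0.1-0.8 mM for AK II/III, 0.15-1.1 mM for muscle AK. Ki applies to ATP-competitive inhibition and I50 to noncompetitive inhibition.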

[3] = molecular target: GTP:AMP phosphotransferase AK3, mitochondrial (Rattus norvegicus, UniProt P29411); test: Competitive inhibition of Sprague-Dawley rat liver adenylate kinase 3 by Lineweaver-Burk plot analysis; in short: as §1
Sequence of GTP:AMP phosphotransferase AK3, mitochondrial (P29411 whole entry): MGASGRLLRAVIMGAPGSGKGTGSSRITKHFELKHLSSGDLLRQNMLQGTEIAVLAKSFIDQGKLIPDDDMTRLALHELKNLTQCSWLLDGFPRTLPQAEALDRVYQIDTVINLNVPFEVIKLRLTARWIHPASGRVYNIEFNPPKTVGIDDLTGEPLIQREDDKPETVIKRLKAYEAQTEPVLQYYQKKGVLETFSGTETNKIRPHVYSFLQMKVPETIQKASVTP

[4] = Noncompetitive inhibition of Escherichia coli adenylate kinase by Lineweaver-Burk plot analysis; details: read-out: I50
In short: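 E. coli B AK partially purified by ammonium sulfate fractionation and DEAE-cellulose chromatography; the single AK-active protein had pI 4.9. ATP KM was 0.06 mM with AMP at 0.13–0.29 mM in the coupled NADH assay (A340, 23 °C, pH 7.6 Tris).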

SMILES: CCCCSc1nc2c(N)ncnc2n1[C@@H]1O[C@H](COP(=O)(O)OP(=O)(O)OP(=O)(O)O)[C@@H](O)[C@H]1O
- IC50 [1]: 6200 µM
- Ki [2]: 75 µM
- Ki [3]: 60 µM

SMILES: CSc1nc2c(N)ncnc2n1[C@@H]1O[C@H](COP(=O)(O)OP(=O)(O)OP(=O)(O)O)[C@@H](O)[C@H]1O
- IC50 [1]: 5950 µM
- Ki [2]: 320 µM
- Ki [3]: 360 µM

SMILES: CCSc1nc2c(N)ncnc2n1[C@@H]1O[C@H](COP(=O)(O)OP(=O)(O)OP(=O)(O)O)[C@@H](O)[C@H]1O
- Ki [2]: 80 µM
- Ki [3]: 50 µM
- IC50 [4]: 5900 µM

SMILES: CCCSc1nc2c(N)ncnc2n1[C@@H]1O[C@H](COP(=O)(O)OP(=O)(O)OP(=O)(O)O)[C@@H](O)[C@H]1O
- IC50 [1]: 6150 µM
- Ki [2]: 55 µM
- Ki [3]: 65 µM
- IC50 [4]: 4700 µM

SMILES: CCCCCSc1nc2c(N)ncnc2n1[C@@H]1O[C@H](COP(=O)(O)OP(=O)(O)OP(=O)(O)O)[C@@H](O)[C@H]1O
- Ki [2]: 80 µM
- Ki [3]: 60 µM

SMILES: Nc1ncnc2c1nc(SCCO)n2[C@@H]1O[C@H](COP(=O)(O)OP(=O)(O)OP(=O)(O)O)[C@@H](O)[C@H]1O
- Ki [2]: 250 µM
- Ki [3]: 220 µM

SMILES: Nc1ncnc2c1nc(SCCCCO)n2[C@@H]1O[C@H](COP(=O)(O)OP(=O)(O)OP(=O)(O)O)[C@@H](O)[C@H]1O
- Ki [2]: 145 µM
- Ki [3]: 130 µM

SMILES: Nc1ncnc2c1nc(Sc1ccccc1)n2[C@@H]1O[C@H](COP(=O)(O)OP(=O)(O)OP(=O)(O)O)[C@@H](O)[C@H]1O
- Ki [2]: 320 µM

SMILES: O=C(CI)NCCCCCNc1ncnc2c1ncn2[C@@H]1O[C@H](COP(=O)(O)OP(=O)(O)OP(=O)(O)O)[C@@H](O)[C@H]1O
- IC50 [4]: 4750 µM

SMILES: CC(=O)NCCCCCCNc1ncnc2c1ncn2[C@@H]1O[C@H](COP(=O)(O)OP(=O)(O)OP(=O)(O)O)[C@@H](O)[C@H]1O
- IC50 [1]: 12900 µM
- Ki [3]: 4750 µM
